Measurements of several laboratories.
Target: cAMP-dependent protein kinase catalytic subunit alpha (PRKACA, Homo sapiens, UniProt P17612)

`c1ccc(N2CCN(Cc3nc4ccccc4[nH]3)CC2)nc1` gave a remaining binding of 91% (cell-free assay; competition with immobilised ligand; 1 µM).
For `FC(F)(F)Oc1cccc(-c2cnc3ccc(-c4ccncc4)nn23)c1`, the remaining binding was 91% (cell-free assay; competition with immobilised ligand; 5 µM).
For `O=C(N[C@H]1CCCCC/C=C\C2C[C@@]2(C(=O)O)NC(=O)[C@@H]2C[C@@H](Oc3ccncc3)CN2C1=O)OC1CCCC1` (stereo partly drawn), the remaining binding was 92% (cell-free assay; competition with immobilised ligand; 1 µM).
For `CN(C)c1nccc(-c2cnn3ncccc23)n1`, the remaining binding was 100% (binding; 1 µM).
With `Cc1c(C(=O)O)cc(-c2ccc(C3CCNCC3)cc2)c2ccc(-c3ccc(C(F)(F)F)cc3)cc12` the remaining binding was 100% (cell-free assay; competition with immobilised ligand; 1 µM).
With `O=C(c1ccc(Nc2ncc(Cl)c(-c3cc4ccccc4s3)n2)cc1)N1CCC(N2CCCC2)CC1` the remaining binding was 90% (binding; competition with immobilised ligand; 1 µM).
`Cc1c(NC(=O)c2cc(C(N)=O)nc3cc(F)ccc23)c(C(F)(F)F)nn1Cc1ccc(C#N)cc1` gave a remaining binding of 78% (cell-free assay; competition with immobilised ligand; 1 µM).
`O=C(Nc1c[nH]nc1C(=O)NC1CCNCC1)c1cc(F)cc(F)c1` has a remaining binding of 100% (binding; competition with immobilised ligand; 1 µM).
For `COCCOc1nc(-c2ccc(Cl)nc2)nc2c1CN(C(=O)c1ncn3ccccc13)CC2`, the remaining binding was 82% (cell-free assay; competition with immobilised ligand; 0.1 µM).
The remaining binding of `CC(C)(C)c1ccc(-c2nc(CBr)nn2-c2cccc(O)c2)cc1` is reported as 86% (cell-free assay; competition with immobilised ligand; 10 µM).
The remaining binding of `CN(CCCC(F)(F)F)c1nccc(-c2cnn3ncccc23)n1` is reported as 100% (binding; 1 µM).
For `COc1cnc(Nc2cccc(S(N)(=O)=O)c2)nc1N1CCN(c2ccccc2)CC1`, the remaining binding was 100% (binding; competition with immobilised ligand; 1 µM).
`C[C@@H]1CCN(c2nccc(-c3cnn4ncccc34)n2)C1` has a remaining binding of 100% (binding; 1 µM).
`O=C(c1ccc(Nc2nccc(-c3cc4ccccc4s3)n2)cc1)N1CCC(N2CCCC2)CC1` has a remaining binding of 100% (binding; competition with immobilised ligand; 1 µM).
The remaining binding of `c1cncc(-c2cccc(Nc3nccc(NC4CCCCC4)n3)c2)c1` is reported as 50% (binding; competition with immobilised ligand; 10 µM).
With `C=CC(=O)N1CCC(C(=O)NCC(=O)N2CCN(c3nc(-c4cnc(N)nc4C(F)F)nc(N4CCOCC4)n3)CC2)CC1` the remaining binding was 100% (binding; competition with immobilised ligand; 1 µM).
The remaining binding of `O=C(NCCCN1CCOCC1)c1ccc(Nc2nccc(-c3cc4ccccc4s3)n2)cc1` is reported as 95% (binding; competition with immobilised ligand; 1 µM).
The remaining binding of `CC1CCCN1c1nccc(-c2cnn3ncccc23)n1` (stereo not drawn) is reported as 100% (binding; 1 µM).
`C[C@@H](c1ccc(-n2cnc3c(N)ncnc32)cc1)N1CCc2nn(C)c(Cc3ccccc3)c2C1=O` gave a remaining binding of 100% (binding; competition with immobilised ligand; 0.1 µM).
For `CS(=O)(=O)N1CCCC(NC(=O)[C@H](CCC2CCCCC2)NC(=O)c2ccc(CNc3ncnc4c3nnn4-c3ccccc3)cc2)C1` (stereo partly drawn), the remaining binding was 100% (cell-free assay; competition with immobilised ligand; 0.1 µM).
The remaining binding of `C[C@@H]1CN(c2ccc3ncc(-c4ccc5[nH]nc(C6CC6)c5c4)n3n2)C[C@H](C)O1` is reported as 88% (binding; competition with immobilised ligand; 50 nM).
